This is a sample that favours compounds with a hit; in the whole collection about 1.4% have one here.
KLK5 inh: inhibitors of human kallikrein 5; Q9Y337; recombinant hK5, fluorogenic AMC substrate cleavage; inhibition, % at 5 µM; 210,000 compounds, 0.59% hits;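 active = inhibition of 40% or more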;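 also: 0% = enzyme controls without compound and 100% = no-enzyme blanks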
Fh CTSL1 inh: blocks F. hepatica cathepsin L1 in PFM18AAP counter-screen. recombinant F. hepatica cathepsin L1, Z-Leu-Arg-MCA fluorescence. inhibition, % at 5.96 µM. 300,000 compounds, 0.49% hits;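 active = inhibition above the mean of all tested compounds plus 3 SD, set per screening campaign, cut at about 17% in these data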;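 also: 0% = plate median of test compound wells and 100% = 1 µM Z-Phe-Ala-diazomethylketone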
Rce1 inh: blocks yeast Ras-converting enzyme; Q03530; yeast membranes, quenched prenylated peptide cleavage fluorescence; calls only; 290,000 compounds, 0.27% hits; AID 2563;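 active = fall in fluorescence gain of 50% or more versus controls, with final raw signal at or below 3038400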;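 also: plate controls were neutral control wells for no effect and wells lacking membranes for full effect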
FXIa inh 1536: factor XIa (human) inhibition. inhibition, % at 5 µM. 220,000 compounds, 0.14% hits. P03951. purified FXIa, Boc-Glu-Ala-Arg-AMC fluorogenic substrate;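 active = inhibition of at least 40%; inactive = inhibition below 40%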;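 also: fluorescence of freed AMC excited at 355 nm; 0% = enzyme without compound and 100% = no enzyme blank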
FXIIa inh 1536: factor XIIa (human) inhibition. inhibition, % at 5 µM. 220,000 compounds, 0.3% hits. purified FXIIa, Boc-QGR-AMC fluorogenic substrate, 2 h. AID 800. P00748; in the data active = inhibition above about 40%;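 also: 0% = enzyme with no compound and 100% = blank without enzyme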
Target sequence (P00748 20-372 limits assumed): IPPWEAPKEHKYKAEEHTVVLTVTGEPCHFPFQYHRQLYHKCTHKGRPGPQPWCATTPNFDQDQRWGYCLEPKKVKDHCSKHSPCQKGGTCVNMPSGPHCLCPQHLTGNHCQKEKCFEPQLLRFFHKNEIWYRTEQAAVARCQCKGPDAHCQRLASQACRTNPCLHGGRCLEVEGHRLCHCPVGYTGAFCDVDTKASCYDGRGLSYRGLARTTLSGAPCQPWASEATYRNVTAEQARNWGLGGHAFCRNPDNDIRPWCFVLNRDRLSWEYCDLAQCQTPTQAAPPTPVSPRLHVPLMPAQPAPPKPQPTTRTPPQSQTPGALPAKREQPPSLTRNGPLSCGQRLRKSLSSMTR
Target sequence (P00748 373-615 limits assumed): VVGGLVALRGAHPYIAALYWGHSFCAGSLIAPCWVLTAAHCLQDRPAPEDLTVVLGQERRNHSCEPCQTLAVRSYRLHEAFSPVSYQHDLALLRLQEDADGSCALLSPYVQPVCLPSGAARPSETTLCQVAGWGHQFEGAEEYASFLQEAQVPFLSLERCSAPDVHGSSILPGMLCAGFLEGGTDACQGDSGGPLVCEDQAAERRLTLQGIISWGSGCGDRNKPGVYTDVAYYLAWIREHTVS
Thrombin inh: thrombin (human) inhibition; P00734; alpha-thrombin, Boc-VPR-AMC fluorogenic substrate cleavage; inhibition, % at 5 µM; 220,000 compounds, 0.26% hits;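 active = inhibition at or above 40%; inactive = inhibition below 40%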;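 also: 0% = enzyme with no compound and 100% = wells without enzyme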
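Material: Human alpha-thrombin protein | Buffer or medium: pH 7.5 Tris-saline with Tween 20 | Reagent: Boc-VPR-AMC substrate, 15 µM final | Schedule: Reaction at ambient temperature | Detection: AMC fluorescence at 355 nm excitation and 460 nm emission | Evaluation: Percent inhibition scaled between no-compound controls and no-enzyme blanks | Controls: no-compound enzyme wells and no-enzyme blanks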
* = called active by the depositor.

Results for CC(C)[C@H](NC(=O)[C@@H]1CSC2c3ccccc3C(=O)N21)C(=O)NCC1CCCO1 (stereo partly specified) ?
Fh CTSL1 inh: 10; Rce1 inh: inactive

Results for CCCN1/C(=C2/SC(=S)N(CC)C2=O)C=Cc2ccccc21 ?
KLK5 inh: 2; Fh CTSL1 inh: 30*; Rce1 inh: inactive; FXIa inh 1536: 5; FXIIa inh 1536: 16; Thrombin inh: 1

How did CCOC(=O)C(CC)n1cnc2sc3c(c2c1=O)CCC3 (stereo unspecified) do in these assays?
KLK5 inh: 7; Fh CTSL1 inh: 10; Rce1 inh: inactive; FXIa inh 1536: -3; FXIIa inh 1536: 9; Thrombin inh: -5

How did CCOc1ccc2nc(N/C(N)=N/C(=S)Nc3cccc(C)c3)nc(C)c2c1 do in these assays?
KLK5 inh: -22; Fh CTSL1 inh: 2; Rce1 inh: inactive; FXIa inh 1536: -63; FXIIa inh 1536: 11; Thrombin inh: 5

How did CCC(C)[C@H](NC(=O)[C@@H]1CSC2c3ccccc3C(=O)N21)C(=O)NCC1CCCO1 (stereo partly specified) do in these assays?
Fh CTSL1 inh: 17*; Rce1 inh: inactive

How did COc1ccc(-c2cc(-c3nnc(COC(=O)CC4CC5CCC4C5)o3)c3ccccc3n2)cc1OC (stereo unspecified) do in these assays?
KLK5 inh: 24; Fh CTSL1 inh: -3; Rce1 inh: inactive; FXIa inh 1536: 17; FXIIa inh 1536: 42*; Thrombin inh: 25

How did O=C(CSc1ccccc1C(=O)NCc1ccccc1)NC1CCCCCCC1 do in these assays?
KLK5 inh: -2; Fh CTSL1 inh: 2; Rce1 inh: inactive; FXIa inh 1536: 15; FXIIa inh 1536: 4; Thrombin inh: -1

Results for O=C1c2cccc3cccc(c23)C(=O)N1OS(=O)(=O)c1ccccc1 ?
KLK5 inh: -33; Fh CTSL1 inh: 2; Rce1 inh: inactive; FXIa inh 1536: -18; FXIIa inh 1536: -3; Thrombin inh: 12

What do the screens show for `O=C(CSc1nc2ccccc2c(=O)n1-c1ccccc1)N1CCCc2ccccc21`?
KLK5 inh: -3; Fh CTSL1 inh: 36*; Rce1 inh: inactive; FXIa inh 1536: 3; FXIIa inh 1536: 9; Thrombin inh: -5

Results for COc1ccc(-c2nc(CC(=O)O)cs2)cc1OC ?
KLK5 inh: -8; Fh CTSL1 inh: 2; Rce1 inh: active; FXIa inh 1536: 5; FXIIa inh 1536: 20; Thrombin inh: 4

Results for CCCCCCCCCCCC(=O)N1CC(=O)NC(=O)C1 ?
KLK5 inh: 54*; Fh CTSL1 inh: -3; Rce1 inh: inactive; FXIa inh 1536: 27; FXIIa inh 1536: 46*; Thrombin inh: 27

How did O=C(COC(=O)CCc1nc2ccccc2c(=O)[nH]1)Nc1ccc(Cl)cn1 do in these assays?
KLK5 inh: 43*; Fh CTSL1 inh: 8; Rce1 inh: inactive; FXIa inh 1536: 105*; FXIIa inh 1536: 40; Thrombin inh: 16

How did O=C(CNC(=O)c1ccccc1)OCC(=O)N1c2ccccc2Sc2ccccc21 do in these assays?
KLK5 inh: -9; Fh CTSL1 inh: 34*; Rce1 inh: inactive; FXIa inh 1536: 6; FXIIa inh 1536: 5; Thrombin inh: -4

Results for O=C(NCCO)/C(=C\c1cccs1)NC(=O)c1cccs1 ?
KLK5 inh: -21; Fh CTSL1 inh: 18*; Rce1 inh: inactive; FXIa inh 1536: 4; FXIIa inh 1536: 4; Thrombin inh: -2

Results for O=c1cc(CCl)nc(Cc2c(Cl)cccc2Cl)[nH]1 ?
Fh CTSL1 inh: 5; Rce1 inh: inactive

Results for COc1ccc(OC)c(NC2c3ncccc3C(=O)N2Cc2ccco2)c1 (stereo unspecified) ?
KLK5 inh: -8; Fh CTSL1 inh: -3; Rce1 inh: inactive; FXIa inh 1536: -6; FXIIa inh 1536: 9; Thrombin inh: -6

What do the screens show for `Cc1cc(C)nc(SCCS(=O)(=O)Cc2ccccc2)n1`?
KLK5 inh: 115*; Fh CTSL1 inh: -1; Rce1 inh: inactive; FXIa inh 1536: 8; FXIIa inh 1536: 20; Thrombin inh: 21

What do the screens show for `CN(C)c1ccc(N=Nc2ccccc2C(=O)OCC(=O)NC2CCCC2)cc1`?
KLK5 inh: 5; Fh CTSL1 inh: 10; Rce1 inh: inactive; FXIa inh 1536: -4; FXIIa inh 1536: 4; Thrombin inh: -8

How did O=C(CC12CC3CC(CC(C3)C1)C2)NCc1ccccc1 do in these assays?
Fh CTSL1 inh: 1; Rce1 inh: inactive

How did CCn1c(SCC(=O)N2CCN(C(=O)c3ccco3)CC2)nnc1C(C)C do in these assays?
KLK5 inh: 4; Fh CTSL1 inh: -3; Rce1 inh: inactive; FXIa inh 1536: 2; FXIIa inh 1536: 14; Thrombin inh: 0

What do the screens show for `CCC(C)Sc1ccc([C@@H]2[C@@H]3C(=O)N(C)C(=O)[C@@H]3[C@]3(C(=O)OC)CCCCN23)cc1` (stereo partly specified)?
Fh CTSL1 inh: -1; Rce1 inh: inactive

How did CN1C(=O)c2ccccc2N(C)C1c1ccccc1Cl (stereo unspecified) do in these assays?
KLK5 inh: -7; Fh CTSL1 inh: -3; Rce1 inh: active; FXIa inh 1536: -2; FXIIa inh 1536: 7; Thrombin inh: 2

Results for Cc1ccc2nc(NC(=O)C3CCCN(S(=O)(=O)c4cccc5nsnc45)C3)sc2c1 (stereo unspecified) ?
KLK5 inh: 31; Fh CTSL1 inh: 2; Rce1 inh: inactive; FXIa inh 1536: 17; FXIIa inh 1536: 45*; Thrombin inh: 15

Results for O=C(Cc1ccc(F)cc1)N/N=C/c1ccncc1 ?
KLK5 inh: 55*; Fh CTSL1 inh: -2; Rce1 inh: inactive; FXIa inh 1536: 19; FXIIa inh 1536: 36; Thrombin inh: 30

Results for Cc1ccccc1C(=O)NNC(=O)c1ccoc1C ?
KLK5 inh: 63*; Fh CTSL1 inh: -3; Rce1 inh: inactive; FXIa inh 1536: 2; FXIIa inh 1536: 0; Thrombin inh: 16

Results for CCOC(=O)Cc1nnc(Nc2ccc(C(=O)NC)cc2)c2ccccc12 ?
KLK5 inh: 3; Fh CTSL1 inh: -1; Rce1 inh: inactive; FXIa inh 1536: 4; FXIIa inh 1536: 9; Thrombin inh: -4

What do the screens show for `COc1ccc2oc(=N)c(C(=O)Nc3ccccc3Cl)cc2c1`?
Fh CTSL1 inh: 20*; Rce1 inh: inactive

What do the screens show for `O=C(OCc1nnc(-c2ccccc2)o1)c1cc(S(=O)(=O)N2CCOCC2)ccc1F`?
Fh CTSL1 inh: 2; Rce1 inh: inactive

What do the screens show for `Cc1nc(N2CCCCC2)c2ccsc2n1`?
KLK5 inh: 4; Fh CTSL1 inh: 1; Rce1 inh: inactive; FXIa inh 1536: -1; FXIIa inh 1536: -8; Thrombin inh: -16

How did CCN(c1ccccc1)c1nc(C#N)nc(N(CC)c2ccccc2)n1 do in these assays?
KLK5 inh: 0; Fh CTSL1 inh: 30*; Rce1 inh: inactive; FXIa inh 1536: 0; FXIIa inh 1536: 10; Thrombin inh: 1

Results for COCCCNC(=O)CS(=O)(=O)Cc1nc(-c2cccc(OC)c2)oc1C ?
KLK5 inh: -14; Fh CTSL1 inh: 1; Rce1 inh: inactive; FXIa inh 1536: 2; FXIIa inh 1536: 14; Thrombin inh: 2
